Measurements published in ChEMBL document CHEMBL5543124, “Lead Compound Development of SRC-3 Inhibitors with Improved Pharmacokinetic Properties and Anticancer Efficacy” (J Med Chem, 2024).
Active and inactive are the calls of the source. No cut-off for these calls is given here.

Key:
MCF7 = assay: Cytotoxicity against human MCF7 cells assessed as inhibition of cell growth incubated for 72 hrs by MTT assay; type: functional, cell-based; conditions: MCF7, 72 h
BT-474 = assay: Cytotoxicity against human BT-474 cells assessed as inhibition of cell growth incubated for 72 hrs by MTT assay; type: functional, cell-based; conditions: BT-474, 72 h
How it was run: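 Cells seeded and grown to 70–80% confluence, then exposed for 72 h to a titration series (0.2–1000 nM). Viability read by MTT relative to untreated cells, with 6 replicates per concentration. IC50 fitted with a Hill-slope model.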

[1] = Cmax in CD-1 mouse at 10 mg/kg,po administration measured upto 48 hrs by LC-MS/MS analysis; type: ADME, organism-based; conditions: in vivo
How it was run: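 Oral gavage in ICR male mice (n = 3); dosing solution 1 mg/mL in 20% DMSO, 16% PEG, 4% dextrose in PBS. Tail-vein blood (10 μL) taken at 15, 30 min and 1, 2, 4, 8, 24, 48 h. Plasma quantified by LC-MS/MS against a 0.5–1000 ng/mL calibration; parameters from a non-compartmental extravascular model.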

Endothelin-1 receptor = target: T1, Endothelin-1 receptor (Homo sapiens, UniProt P25101); assay: Antagonist activity at EDNRA (unknown origin) by calcium flux assay; type: toxicity
T1 sequence (P25101 whole entry): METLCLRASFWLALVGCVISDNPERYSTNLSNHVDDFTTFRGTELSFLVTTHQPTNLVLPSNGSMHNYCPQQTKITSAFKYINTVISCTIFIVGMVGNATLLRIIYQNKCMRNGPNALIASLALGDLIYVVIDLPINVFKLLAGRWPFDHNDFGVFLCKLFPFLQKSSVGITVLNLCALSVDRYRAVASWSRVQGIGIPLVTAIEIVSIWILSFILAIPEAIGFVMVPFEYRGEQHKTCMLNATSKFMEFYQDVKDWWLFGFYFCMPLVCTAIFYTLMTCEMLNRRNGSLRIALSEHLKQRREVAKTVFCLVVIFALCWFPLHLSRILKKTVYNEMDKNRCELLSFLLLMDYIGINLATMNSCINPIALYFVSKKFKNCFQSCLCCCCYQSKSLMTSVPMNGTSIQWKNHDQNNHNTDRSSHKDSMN
How it was run: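 Tested in a commercial off-target safety screening panel of 78 targets. Values reported as RC50, taken as IC50 except for agonist mode, where RC50 is EC50.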

[2] = Half life in human liver microsomes at 1 uM incubated for 30 mins in presence of NADPH by LC-MS/MS analysis; type: ADME, Microsome; conditions: 0.5 h
How it was run: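 Human liver microsomes (1 mg/mL final) in 100 mM phosphate buffer with or without NADPH; compound at 1 μM final, 37 °C. Samples taken at 0, 5, 10, 20, 30 min (0 and 30 min without NADPH), quenched with cold acetonitrile containing internal standards, analysed by LC-MS/MS; verapamil as control.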

[3] = Stability in human plasma incubated upto 150 mins; type: ADME, cell-free; conditions: 2.5 h
[4] = Toxicity in SCID mouse orthotopically xenografted with human Panc-1-Luc cells assessed as change in body weight at 10 mg/kg,ip administration once daily for 8 weeks; type: organism-based; conditions: in vivo, 1344 h
How it was run: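 Male SCID mice (8 weeks) received orthotopic pancreatic implants of Panc-1-Luc cells (0.5×10^6 per mouse). Mice randomized by luciferase imaging (n=5 per group). From day 8, dosed 10 mg/kg i.p. or solvent vehicle once daily. Body weight recorded weekly; mice euthanized at day 63.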

[5] = target: Nuclear receptor coactivator 3 (Homo sapiens) (UniProt Q9Y6Q9); assay: Inhibition of recombinant His-tagged SRC-3 (unknown origin) expressed in baculovirus assessed as reduction in recruitment of p300 in ER complex at 0.15 uM incubated for 30 mins by pull-down based western blotting analysis
How it was run: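 Purified baculovirus-expressed His-SRC-3-flag (0.1 μg) preincubated with compound or vehicle for 30 min on ice. Then 0.1 μg recombinant ERα and His-p300 plus ERE-containing DNA oligo and 1 μM 17β-estradiol added, 1 h on ice. ER complexes immunoprecipitated with anti-ERα antibody; SRC-3 and p300 detected by western blot.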

PANC-1 = assay: Cytotoxicity against human PANC-1 cells mediated with siRNA control assessed as inhibition of cell growth incubated for 72 hrs by MTT assay; type: functional, cell-based; conditions: PANC-1, 72 h
How it was run: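 PANC-1 cells with stable lentiviral shRNA knockdown of SRC-3 or control shRNA; SRC-3 levels checked by western blot. Cells treated with a dose series for 72 h and viability read by MTT.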

MDA-MB-468 = assay: Cytotoxicity against human MDA-MB-468 cells assessed as chromatin accessibility alteration observed after 4 hrs by ATAC-seq analysis; type: functional, cell-based
How it was run: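 MDA-MB-468 cells treated for 4 h (ATAC-seq) or 12 h (RNA-seq) before chromatin accessibility or transcript profiling.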

MDA-PCa-118b [6] = assay: Antitumor activity against patient derived MDA-PCa-118b cells xenografted in SCID mouse assessed as reduction in bone metastasis at 10 mg/kg,ip administration measured after 4 weeks by X-ray imaging analysis; type: functional, organism-based; conditions: Homo sapiens
How it was run: (§1)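 AR-PDX 118b cells (1×10^5) injected via intra-femoral artery in male SCID mice (8–9 weeks). After 2 weeks, 10 mg/kg/day ip or vehicle for 4 weeks (n = 9/group). X-ray imaging every two weeks. At the end, femurs CT-scanned (5 per group) with 3D-reconstruction tumor size, and H&E histology used for tumor/femur area ratio.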

MDA-PCa-118b [7] = assay: Antitumor activity against patient derived MDA-PCa-118b cells xenografted in SCID mouse assessed as reduction in tumor burden in femur at 10 mg/kg,ip administration measured after 4 weeks by CT imaging analysis; type: functional, organism-based; conditions: Homo sapiens; how it was run: as §1
MDA-PCa-118b [8] = assay: Antitumor activity against patient derived MDA-PCa-118b cells xenografted in SCID mouse assessed as reduction in tumor burden in femur at 10 mg/kg,ip administration measured after 4 weeks by hematoxylin and eosin staining based analysis; type: functional, organism-based; conditions: Homo sapiens; how it was run: as §1
[9] = Antitumor activity against patient derived MDA-PCa-118b cells xenografted in SCID mouse assessed as reduction in femur volume at 10 mg/kg,ip administration measured after 4 weeks by CT imaging analysis; type: functional, Homo sapiens; set-up: scale not given: the % may be the effect or the level left; how it was run: as §1

Sequence of Nuclear receptor coactivator 3 (Homo sapiens) (Q9Y6Q9 2-1424 limits assumed): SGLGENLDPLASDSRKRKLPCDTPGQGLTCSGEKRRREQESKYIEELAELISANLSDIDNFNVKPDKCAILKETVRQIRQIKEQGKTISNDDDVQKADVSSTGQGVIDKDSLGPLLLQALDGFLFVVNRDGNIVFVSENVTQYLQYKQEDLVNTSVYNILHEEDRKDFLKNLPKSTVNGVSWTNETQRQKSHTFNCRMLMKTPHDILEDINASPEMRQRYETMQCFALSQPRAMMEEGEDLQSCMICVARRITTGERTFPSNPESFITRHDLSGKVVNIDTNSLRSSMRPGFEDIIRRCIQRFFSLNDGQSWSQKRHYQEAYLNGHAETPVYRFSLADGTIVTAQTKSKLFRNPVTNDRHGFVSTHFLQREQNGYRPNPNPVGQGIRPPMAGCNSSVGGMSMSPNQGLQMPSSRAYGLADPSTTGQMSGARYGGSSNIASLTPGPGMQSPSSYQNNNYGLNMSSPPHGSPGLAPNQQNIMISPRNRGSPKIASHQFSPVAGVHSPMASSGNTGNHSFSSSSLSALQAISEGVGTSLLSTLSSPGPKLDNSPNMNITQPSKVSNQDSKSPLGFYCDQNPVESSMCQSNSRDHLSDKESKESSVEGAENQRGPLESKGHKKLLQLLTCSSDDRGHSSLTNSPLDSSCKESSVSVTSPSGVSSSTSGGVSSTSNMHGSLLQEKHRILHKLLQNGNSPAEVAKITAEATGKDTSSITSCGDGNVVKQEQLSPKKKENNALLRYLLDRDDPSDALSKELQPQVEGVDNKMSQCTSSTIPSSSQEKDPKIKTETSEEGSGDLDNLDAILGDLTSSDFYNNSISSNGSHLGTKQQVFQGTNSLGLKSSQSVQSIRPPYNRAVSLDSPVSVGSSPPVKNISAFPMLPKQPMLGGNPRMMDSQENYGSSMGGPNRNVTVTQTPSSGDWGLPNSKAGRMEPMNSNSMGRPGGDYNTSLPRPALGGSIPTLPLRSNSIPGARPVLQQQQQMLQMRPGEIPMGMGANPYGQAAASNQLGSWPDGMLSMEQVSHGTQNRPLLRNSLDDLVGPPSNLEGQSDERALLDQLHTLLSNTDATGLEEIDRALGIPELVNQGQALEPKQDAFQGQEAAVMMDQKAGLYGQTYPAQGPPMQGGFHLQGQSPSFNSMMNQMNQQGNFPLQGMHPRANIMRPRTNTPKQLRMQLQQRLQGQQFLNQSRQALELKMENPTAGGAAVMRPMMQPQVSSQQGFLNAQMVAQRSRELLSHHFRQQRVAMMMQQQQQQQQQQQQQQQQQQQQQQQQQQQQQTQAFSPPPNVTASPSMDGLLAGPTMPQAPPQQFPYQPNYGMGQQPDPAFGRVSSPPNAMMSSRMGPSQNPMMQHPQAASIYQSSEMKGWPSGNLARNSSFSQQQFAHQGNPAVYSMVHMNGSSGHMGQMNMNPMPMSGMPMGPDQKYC

Cmax [1]: 217 ng/mL | t1/2 [2]: 8.49 min | Stability [3]: Stable | inhibition [5]: Active
SMILES: C/C(=N\N=c1/[nH]c2cc(F)c(F)cc2n1C)c1ccc(F)cn1
IC50 (MCF7): 3.4 nM | IC50 (BT-474): 0.8 nM | IC50 (Endothelin-1 receptor): 4000 nM | Activity [4]: Non-Toxic | IC50 (PANC-1): 25.2 nM | Activity (MDA-MB-468): Active | Activity (MDA-PCa-118b [6]): Active | Activity (MDA-PCa-118b [7]): Active | Activity (MDA-PCa-118b [8]): Active | Activity [9]: >55%
